Experiments:
[1] = test system: Human immunodeficiency virus 1; assay: Antiviral activity against HIV1 3B infected in human MT2 cells assessed as inhibition viral p24 antigen production after 4 days by ELISA; type: functional, organism-based; conditions: Human immunodeficiency virus 1, 3B, MT2, 96 h
[2] = Selectivity index, ratio of CC50 for human MT2 cells to EC50 for HIV1 3B infected in human MT2 cells; type: toxicity, cell-based; conditions: MT2 cells (CC50) and HIV1 3B infected MT2 cells (EC50)
Summary of the method: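 Selectivity index taken as MT-2 CC₅₀ (XTT, 4 days) divided by EC₅₀ against HIV-1 IIIB infection (p24 ELISA).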

[3] = test system: Human immunodeficiency virus 1; assay: Antiviral activity against HIV1 isolate 92US657 infected in human MT2 cells assessed as inhibition viral p24 antigen production after 4 days by ELISA; type: functional, organism-based; conditions: Human immunodeficiency virus 1, isolate 92US657, MT2, 96 h
[4] = Cytotoxicity against human MT2 cells after 4 days by XTT assay; type: cell-based
Summary of the method: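 Cells (5 × 10⁵/mL) mixed with equal volume of compound at graded concentrations and held 4 days at 37 °C. XTT (1 mg/mL) containing 0.02 μM phenazine methosulphate added, then 4 h at 37 °C. Absorbance read at 450 nm. CC₅₀ by CalcuSyn.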

O=C(O)c1cccc(-c2ccc(/C=C3\SC(=S)N(CCc4ccccc4)C3=O)o2)c1O
EC50 [1]: 61 nM
selectivity ratio [2]: 269
EC50 [3]: 477 nM
CC50 at 96 h [4]: 16400 nM

O=C(O)c1cccc(-c2ccc(/C=C3\SC(=S)N(CCc4ccccc4)C3=O)o2)c1Cl
EC50 [1]: 74 nM
selectivity ratio [2]: 411
EC50 [3]: 521 nM
CC50 at 96 h [4]: 30400 nM

O=C(O)c1cccc(-c2ccc(/C=C3\SC(=S)N(CCc4ccccc4)C3=O)o2)c1F
EC50 [1]: 145 nM
selectivity ratio [2]: 194
EC50 [3]: 1080 nM
CC50 at 96 h [4]: 28100 nM
